How the values were obtained:
[1] = system: Cryptosporidium parvum; test: Binding affinity to Cryptosporidium parvum recombinant H6-NBD1 of ABC3 transporter expressed in Escherichia coli BL21(DE3) assessed as intrinsic fluorescence quenching at 100 uM relative to control
Outline: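 His6-tagged NBD1 purified on Ni-NTA, dialyzed against 50 mM Tris pH 7.3/100 mM KCl/0.02% HECAMEG/20% glycerol. Protein 0.25–0.5 μM in 50 mM Tris pH 7.3, 100 mM KCl, 0.02% HECAMEG; compounds 100 μM from DMSO stocks (≤2.5% DMSO), 30 min at 20 ± 2 °C. Excitation 295 nm, emission 328 nm; % of dialysis-buffer/solvent control; triplicates, 3 separate experiments.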

[2] = Inhibition of Cryptosporidium parvum recombinant H6-NBD1 of ABC3 transporter ATPase activity expressed in Escherichia coli BL21(DE3) after 10 mins
Outline: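 Purified His6-NBD1 (2.5 μM final) incubated 10 min at 37 °C in 50 mM Tris pH 7.3, 100 mM KCl, 4 mM MgCl2, 0.02% HECAMEG with serially diluted compounds at various ATP concentrations. Reaction products quantified in triplicate by reverse-phase HPLC, detection at 254 nm; inhibition type and Ki by non-linear regression.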

Structure (SMILES) | Activity [1] | Ki ([2]; read-out: Ki) | Ki [2]
CCOC(=O)C(C)n1ccc(=O)c2c1ncn2Cc1ccccc1 (racemic) | 69.3% | 232 µM | 
O=C1C=CC(=O)c2c1cnn2Cc1ccccc1 | 22.9% |  | 
Cc1nc(Cn2ncc3c2C(=O)C=CC3=O)cs1 | 21.6% | 116 µM | 
CC(=O)[C@H]1CC[C@H]2[C@@H]3CCC4=CC(=O)CC[C@]4(C)[C@H]3CC[C@]12C | 71.7% |  | 
CC(C)(C)OC(=O)NCCCn1ccc(=O)c2c1ncn2Cc1ccccc1 | 96.1% | 539 µM | 
Nc1ncnc2c1ncn2[C@@H]1O[C@H](COP(=O)(O)OP(=O)(O)OP(=O)(O)O)[C@H]2OC3(O[C@H]21)C([N+](=O)[O-])=CC(=[N+]([O-])[O-])C=C3[N+](=O)[O-] (some centres undefined) [TNP-ATP] | 33.1% | 36.6 µM | 
CC(C)(C)OC(=O)NCCCCCCn1ccc(=O)c2c1ncn2Cc1ccccc1 | 60.8% |  | Not Active
CCOC(=O)Cn1ccc(=O)c2c1ncn2Cc1ccccc1 | 85.5% |  | 
CCOC(=O)CCCn1ccc(=O)c2c1ncn2Cc1ccccc1 | 80.1% |  | 
